Test results from ChEMBL document CHEMBL1122218, “Phosphonate analogues of pyridoxal phosphate with shortened side chains” (J Med Chem, 1983).
Several values for one entry are separate records, joined by “and”; a condition that tells them apart may be missing. Identical values can stand only once.

Test: Apparent acid dissociation constant (pK) was determined
Assay type: ADME
Conditions: for pKa: read-out: pK
How it was run: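 Analogue bound to apo-aspartate aminotransferase (complex formed at pH 8.3) was titrated toward lower pH by adding 2 M acetate buffer, pH 5.4. Absorption spectra were followed for the shift of the bound-coenzyme band to 420 nm, and the pK was estimated from the pH dependence of that spectral change.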

CCOP(=O)(Cc1cnc(C)c(O)c1CO)OCC
pK: 8.59 | pKa: 4.53

CCOP(=O)(O)Cc1cnc(C)c(O)c1C=O
pK: 3.91 and 8.21

CCOP(=O)(Cc1cnc(C)c(O)c1C=O)OCC
pK: 3.03 and 7

Cc1cnc(C)c(O)c1C=O
pK: 8.05 | pKa: 4.15

Cc1ncc(CP(=O)(O)O)c(C=O)c1O
pK: 4.07 and 6.76 and 9.2

Cc1ncc(COP(=O)(O)O)c(C=O)c1O [PYRIDOXAL PHOSPHATE ANHYDROUS]
pK: 3.62 and 6.1 and 8.33
